Measurements: ChEMBL document CHEMBL4270533, “Lipidated α/α-AA heterogeneous peptides as antimicrobial agents” (Eur J Med Chem, 2018)
Values after ≈ are worked out from the molar mass of the structure shown.

How the values were obtained:
[1] = tested on: Escherichia coli; assay: Antimicrobial activity against Escherichia coli JM109 after 18 hrs; assay type: functional; conditions: JM109, 18 h
Method in brief: (§1)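 Broth microdilution. Bacteria grown overnight in trypticase soy broth at 37 °C with shaking, then regrown to mid-log phase. 10^6 CFU/mL mixed 1:1 with peptide (100 to 0.5 μg/mL) and incubated 18 h at 37 °C. MIC taken as the lowest concentration inhibiting growth by OD600. Untreated bacteria served as control. Three experiments, each in duplicate.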

[2] = tested on: Staphylococcus epidermidis; assay: Antimicrobial activity against methicillin-resistant Staphylococcus epidermidis RP62A after 18 hrs; assay type: functional
Method in brief: (§2)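 Broth microdilution. A colony was grown overnight in trypticase soy broth at 37 °C with shaking, then regrown to mid-log phase. 10^6 CFU/mL inoculum was mixed 1:1 with peptide dilutions (100 to 0.5 μg/mL) and incubated 18 h at 37°C. Read at OD600; MIC is the lowest concentration inhibiting growth. Three experiments, each in duplicate.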

[3] = tested on: Klebsiella pneumoniae; assay: Antimicrobial activity against Klebsiella pneumoniae ATCC 13383 after 18 hrs; assay type: functional; conditions: ATCC 13383, 18 h; method in brief: as §1
[4] = tested on: Enterococcus faecalis; assay: Antimicrobial activity against vancomycin-resistant Enterococcus faecalis ATCC 700802 after 18 hrs; assay type: functional; conditions: ATCC 700802, 18 h; method in brief: as §2
[5] = tested on: Staphylococcus aureus; assay: Antimicrobial activity against methicillin-resistant Staphylococcus aureus ATCC 33591 after 18 hrs; assay type: functional; conditions: ATCC 33591, 18 h; method in brief: as §2
[6] = Hemolytic activity in human RBC after 1 hr; assay type: ADME, cell-based, Erythrocyte; conditions: red blood cells (erythrocytes)
Method in brief: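 Fresh human erythrocytes, PBS-washed (1000g, 10 min), as a 5% v/v suspension mixed 1:1 with two-fold compound dilutions. Incubated 1 h at 37 °C, then centrifuged. Supernatant hemoglobin read at 540 nm. PBS served as 0% lysis and 0.1% Triton X-100 as 100% lysis; % hemolysis computed relative to these.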

[7] = Selectivity ratio of HC50 for hemolytic activity in human RBC to MIC for methicillin-resistant Staphylococcus aureus ATCC 33591; assay type: toxicity; conditions: red blood cells (erythrocytes)
[8] = tested on: Escherichia coli; assay: Bactericidal activity against Escherichia coli assessed as time required for bacterial kill at 12.5 ug/ml by time kill assay; assay type: functional
[9] = tested on: Escherichia coli; assay: Bactericidal activity against Escherichia coli assessed as time required for bacterial kill at 25 to 50 ug/ml by time kill assay; assay type: functional

Structure (SMILES) | MIC [1] | MIC [2] | MIC [3] | MIC [4] | MIC [5] | HC50 at 1 h [6] | selectivity ratio [7] | Time [8] | Time [9]
CCCCCCCCCCCCCCCC(=O)NCCN(C(=O)CCc1ccccc1)[C@@H](CCCCN)C(N)=O | > 25 µg/mL | > 25 µg/mL | > 25 µg/mL | > 25 µg/mL | 25 µg/mL (≈ 44.7 µM) |  |  |  | 
CCCCCCCCCCCCCCCC(=O)N[C@@H](CCCCN)C(=O)NCCN(C(=O)CCc1ccccc1)[C@@H](CCCCN)C(=O)NCCN(C(=O)CCc1ccccc1)[C@@H](CCCCN)C(=O)NCCN(C(=O)CCc1ccccc1)[C@@H](CCCCN)C(N)=O | 1.5 to 3 µg/mL (≈ 1.16 to 2.32 µM) | 3 to 6 µg/mL (≈ 2.32 to 4.64 µM) | > 25 µg/mL | 6 to 12 µg/mL (≈ 4.64 to 9.27 µM) | 1.5 to 3 µg/mL (≈ 1.16 to 2.32 µM) | 250 µg/mL | 83 |  | 
CCCCCCCCCC(=O)N[C@@H](CCCCN)C(=O)NCCN(C(=O)CCc1ccccc1)[C@@H](CCCCN)C(N)=O | > 25 µg/mL | > 25 µg/mL | > 25 µg/mL | > 25 µg/mL | > 25 µg/mL |  |  |  | 
CCCCCCCCCCCCCCCC(=O)N[C@@H](CCCCN)C(=O)NCCN(C(=O)CCCN)[C@@H](Cc1ccccc1)C(N)=O | 3 µg/mL (≈ 4.55 µM) |  | 3 µg/mL (≈ 4.55 µM) |  |  | 125 µg/mL |  | 120 min | 60 min
CCCCCCCCCCCC(=O)N[C@@H](CCCCN)C(=O)NCCN(C(=O)CCc1ccccc1)[C@@H](CCCCN)C(N)=O | > 25 µg/mL | > 25 µg/mL | > 25 µg/mL | > 25 µg/mL | > 25 µg/mL |  |  |  | 
CCCCCCCCCCCCCCCC(=O)N[C@@H](CCCCN)C(=O)NCCN(C(=O)CCc1ccccc1)[C@@H](CCCCN)C(N)=O | 1.5 to 3 µg/mL (≈ 2.18 to 4.37 µM) | 3 to 6 µg/mL (≈ 4.37 to 8.73 µM) | 6 to 12 µg/mL (≈ 8.73 to 17.5 µM) | 6 to 12 µg/mL (≈ 8.73 to 17.5 µM) | 1.5 to 3 µg/mL (≈ 2.18 to 4.37 µM) | 31.2 µg/mL | 10.4 |  | 
CCCCCCCCCCCCCCCC(=O)N[C@@H](CCCCN)C(=O)NCCN(C(=O)CCc1ccccc1)[C@@H](CCCCN)C(=O)NCCN(C(=O)CCc1ccccc1)[C@@H](CCCCN)C(N)=O | 1.5 to 3 µg/mL (≈ 1.51 to 3.03 µM) | > 25 µg/mL | > 25 µg/mL | > 25 µg/mL | < 3 µg/mL | 31.2 µg/mL | 10.4 |  | 
CCCCCC(=O)N[C@@H](CCCCN)C(=O)NCCN(C(=O)CCc1ccccc1)[C@@H](CCCCN)C(N)=O | > 25 µg/mL | > 25 µg/mL | > 25 µg/mL | > 25 µg/mL | > 25 µg/mL |  |  |  | 
CCCCCCCC(=O)N[C@@H](CCCCN)C(=O)NCCN(C(=O)CCc1ccccc1)[C@@H](CCCCN)C(N)=O | > 25 µg/mL | > 25 µg/mL | > 25 µg/mL | > 25 µg/mL | > 25 µg/mL |  |  |  | 
CCCCCCCCCCCCCC(=O)N[C@@H](CCCCN)C(=O)NCCN(C(=O)CCc1ccccc1)[C@@H](CCCCN)C(N)=O | 6 to 12 µg/mL (≈ 9.11 to 18.2 µM) | > 25 µg/mL | > 25 µg/mL | > 25 µg/mL | 12 to 25 µg/mL (≈ 18.2 to 37.9 µM) |  |  |  | 
